# Compound activity: PubChem, Sanford-Burnham Center for Chemical Genomics
# CHOP UPR activ: apoptotic UPR (CHOP) activation | CHO-CHOP luciferase reporter, luminescence; percent of tunicamycin response over DMSO baseline | activation, % at 10 µM | 330,000 tested, 0.34% active;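 active = at 10 µM dose, activation of 40% or more, normalized to positive control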;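 note: 100% = tunicamycin at 10 µg/mL and 0% = DMSO alone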
#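 System: CHO-CHOP luciferase reporter cell line; amount: 500 cells/well; buffer or medium: F12 medium containing 10% fetal bovine serum; incubation: 6 h compound exposure at 37 °C after overnight seeding; measured by: luciferase luminescence after 10 min with Steady-Glo reagent; evaluation: % reporter activation, DMSO baseline versus tunicamycin full activation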
# tim23-1 inh: tim23-1 yeast growth inhibition; S. cerevisiae tim23-1 growth, BacTiter-Glo luminescence, 24 h; inhibition, % at 20 µM; 330,000 tested, 1.3% active; AID 463212;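 active = growth inhibition of the mutant yeast at or above 50%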;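 note: temperature-sensitive mutant grown at 25 °C; plate controls were DMSO-treated mutant yeast for no effect and medium wells lacking yeast for full effect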
# tim10-1 inh: growth inhibitors of tim10-1 mutant yeast; 330,000 tested, 2.2% active; AID 463190; S. cerevisiae tim10-1 ts strain growth, BacTiter-Glo, 24 h; inhibition, % at 20 µM;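 active = inhibition of at least 40%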;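 note: mutant grown at 25 °C; 0% = DMSO wells with yeast and 100% = wells holding no yeast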
# TIM10 inh: TIM10 yeast growth inhibition. S. cerevisiae TIM10 strain growth, BacTiter-Glo luminescence, 24 h. inhibition, % at 10 µM. 330,000 tested, 1.4% active;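 active = inhibition of 40% or more at the single tested concentration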;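 note: wild-type TIM10 isogenic control strain grown at permissive 25 °C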
# UPR XBP1 act: activators of adaptive arm of unfolded protein response (XBP1) | CHO-XBP1 luciferase reporter, IRE1-XBP1 UPR activation, luminescence; percent of tunicamycin response, DMSO as zero | activation, % at 20 µM | 330,000 tested, 0.33% active | AID 463104;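 active = versus positive control, 20 µM dose yields 30% or more activation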;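 note: 100% = tunicamycin at 10 µg/mL and 0% = DMSO only wells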
#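 Signal: luciferase luminescence; Assay system: CHO-XBP1 luciferase reporter cells; Amount: one thousand reporter cells per well; Dosing: 20 µM single concentration, DMSO 1%; Benchmarks: high control tunicamycin 10 µg/mL final, low control DMSO vehicle only; Schedule: 6 h compound exposure at 37 °C, 5% CO2; Evaluation: percent activation relative to tunicamycin reference.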
# UPR XBP1 confirm: adaptive UPR (XBP1) activation, confirmed. activation, % at 20 µM. 1,000 tested, 63% active. AID 485299. CHO-XBP1 IRE1-XBP1 luciferase reporter, luminescence. shares compounds with UPR XBP1 act;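 active = reporter signal at least 30% of the positive control's activation in two or more of four replicate wells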;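 note: plate controls were DMSO negative control for no effect and tunicamycin 10 µg/mL positive control for full effect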
# tim10-1 conf: confirmation of tim10-1 mutant yeast growth inhibitors; inhibition, % at 20 µM; S. cerevisiae tim10-1 ts strain growth, BacTiter-Glo, 24 h; shares compounds with tim10-1 inh; 7,400 tested, 56% active;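 active = inhibition of yeast growth at or above a set limit in either of two repeat tests at 20 µM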;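 note: tim10-1 mutant grown at permissive 25 °C to find synthetic lethal compounds; 0% = DMSO yeast wells and 100% = medium wells without yeast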
# TIM10 conf: TIM10 yeast growth inhibition, confirmed | 4,600 tested, 63% active | S. cerevisiae tim10 strain growth, BacTiter-Glo luminescence, 24 h | inhibition, % at 10 µM | shares compounds with TIM10 inh;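 active = inhibition of yeast growth at or above a set limit in either of two replicates at 10 µM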;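 note: this counterscreen used the strain with wild-type TIM10; 0% = yeast with DMSO and 100% = medium wells lacking yeast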
# tim23-1 conf: tim23-1 yeast growth inhibition, confirmed; shares compounds with tim23-1 inh; S. cerevisiae tim23-1 growth, BacTiter-Glo luminescence, 24 h; inhibition, % at 20 µM; 4,400 tested, 83% active; AID 463218;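 active = inhibition above about 39% in either of two replicate wells at 20 µM, limit read from the data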;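 note: temperature-sensitive tim23-1 mutant grown at 25 °C; 0% = DMSO wells with yeast and 100% = medium wells without yeast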
# * hit, by the source's call; . = no result shown. Most compounds without a hit are left out; they make up all but 3.9% or so of the library.
SMILES,CHOP UPR activ,tim23-1 inh,tim10-1 inh,TIM10 inh,UPR XBP1 act,UPR XBP1 confirm,tim10-1 conf,others
COc1ccc(Cc2nnc(SCC(=O)Nc3ccccc3C#N)o2)cc1,-1,8,8,-10,-5,.,.,
c1ccc(CNc2nc(NCc3ccccc3)c3ccccc3n2)cc1,24,-67,62*,-37,59*,30,-89,
Cc1ccc(C(C[N+](=O)[O-])c2c(-c3ccccc3O)[nH][nH]c2=O)cc1 (configuration not stated),16,66*,44*,33,31*,-2,37*,tim23-1 conf=56*
COc1cc(/C=N/NC(=O)NC23CC4CC(CC(C4)C2)C3)ccc1O,0,50,51*,18,44*,24,14,
CCOc1cc2c3c(c1)C(C)=CC(C)(C)N3C(=O)C2=O,0,56*,11,14,41*,32*,.,tim23-1 conf=56*
Cc1ccc(Cl)c(NC(=O)CSc2n[nH]c(=O)n2C2CC2)c1Cl,-2,0,8,-3,-2,.,.,
COc1cnc(-c2ccccn2)nc1Oc1ccc(Cl)c2ccccc12,28,40,37,53*,31*,24,.,TIM10 conf=41*
Cc1cc(C)n(-c2nc(NCCCO)c3c4c(sc3n2)CCCC4)n1,-2,39,50*,27,41*,21,27,
CCC(=O)NC(c1ccco1)c1cc(Cl)c2cccnc2c1O (configuration not stated),0,46,40,1,-2,.,28,
O=C(O)/C(=C\c1cccc(OCc2ccccc2)c1)c1ccc(F)cc1,0,23,26,-3,0,.,.,
Cc1nc2ccc(C(=O)Nc3cccc([N+](=O)[O-])c3)cc2s1,-1,1,4,14,-4,.,.,
COc1ccc(Cn2c(SCc3cc(C)ccc3C)nc3cc(OC)c(OC)cc3c2=N)cc1,20,3,59*,-39,100*,67*,34*,
COc1cc(/C=C(\C#N)C(N)=O)ccc1OS(=O)(=O)c1ccc(C)cc1,1,38,9,2,0,.,.,
O=C(CSc1ncnc2c1cnn2-c1cccc(Cl)c1)NCC1CCCO1 (configuration not stated),1,20,15,15,-3,.,.,
COc1cccc2cc(C(=O)NC(C)c3ccccc3)c(=O)oc12 (configuration not stated),4,14,18,9,7,.,.,
CC(CCc1ccccc1)NC(=O)CCNC(=O)c1ccccc1Cl (configuration not stated),1,1,-4,2,-4,.,.,
COc1ccccc1C(=O)Nc1ccccc1SC(=O)c1ccccc1OC,12,42,43*,39,34*,24,37*,
CCn1ncc(Br)c1C(=O)Nc1ccc(OC(F)(F)F)cc1,0,4,1,-7,-1,.,.,
CC(C)c1ccc(-c2cc(C(=O)N3N=C(C(F)F)CC3(O)C(F)F)c3ccccc3n2)cc1 (configuration not stated),4,37,41*,25,39*,13,27,
CCCCCCCCCCOC(=O)Cn1c(COc2cccc(C)c2)[n+](C)c2ccccc21,5,7,28,51*,34*,17,.,TIM10 conf=34*
Fc1ccc(Nc2nc(NCc3ccco3)c3ccccc3n2)cc1,27,98*,-20,-20,31*,33*,.,tim23-1 conf=4
Cc1ccc2oc(C(Cl)(Cl)Cl)cc(=O)c2c1,7,75*,38,30,112*,121*,.,tim23-1 conf=76*
CCOC(=O)C1=C(C)N=C2SC(C(=O)OC)=CC(=O)N2C1c1ccc(F)cc1 (configuration not stated),9,86*,75*,77*,132*,103*,81*,TIM10 conf=84*;tim23-1 conf=78*
O=C(CNC1CCCCC1)Nc1cccc(C(F)(F)F)c1,2,12,12,-3,0,.,.,
COc1cccc(OCc2cc(C(=O)N3CCC(c4ccncc4)CC3)no2)c1,-1,32,34,13,-4,.,.,
SMILES,CHOP UPR activ,tim23-1 inh,tim10-1 inh,TIM10 inh,UPR XBP1 act,UPR XBP1 confirm,tim10-1 conf,others
CCn1c2ccccc2c2cc(NC(=O)c3ccc(=O)oc3)ccc21,4,15,12,7,19,.,.,
CCOC(=O)c1oc2ccccc2c1COC(=O)CNC(=O)c1ccc(C)cc1,0,16,9,7,-1,.,.,
CCOc1cccc2sc(N(CCCN(C)C)C(=O)c3ccc(S(=O)(=O)N4CCc5ccccc5C4)cc3)nc12,27,15,45*,42*,35*,14,23,TIM10 conf=32*
CC1=CC(C)(C)NC(=S)N1c1ccc2ccccc2c1,-1,34,13,30,-2,.,.,
NCCOc1ccc(C23CC4CC(CC(C4)C2)C3)cc1,14,66*,26,-13,97*,93*,.,tim23-1 conf=77*
CC(Sc1nnc2n1CCCCC2)C(=O)Nc1cccc(S(=O)(=O)N2CCOCC2)c1 (configuration not stated),1,-1,-2,-2,1,.,.,
N/C(=N\OC(=O)Cc1cccs1)c1ccc(Br)cc1,2,16,33,23,3,.,.,
OC(CNCC1CCCO1)Cn1c2ccc(Cl)cc2c2cc(Cl)ccc21 (configuration not stated),11,-32,43*,-24,64*,59*,22,
COc1ccc(-c2cc(-c3ccc(OC)cc3)nc(-c3ccc4c(c3)NC(=O)CO4)c2)cc1,1,18,20,41*,38*,15,.,TIM10 conf=-4
CCN(CC)CCN(C(=O)c1ccc(C(=O)c2ccccc2)cc1)c1nc2c(OC)cccc2s1,-1,18,19,13,-3,.,.,
O=C(OCC(=O)N1CCOCC1)c1ccc2ccccc2c1O,7,0,-25,-10,3,.,.,
NC(=S)N/N=C/c1ccc(C23CC4CC(CC(C4)C2)C3)cc1,33,75*,-24,-7,60*,64*,.,tim23-1 conf=68*
O=C(Oc1ccccc1/C=C\C(=O)c1cc2ccccc2o1)c1cccc(F)c1,26,52*,30,33,39*,60*,.,tim23-1 conf=58*
